The source made the active and inactive calls. No cut-off for these calls is given here.
Assays:
Mus musculus [1] = species: Mus musculus; assay: Effect of compound on white blood cells levels in mice at low dose on day 8; assay type: functional
In short: (§1)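 Male B6D2F1 mice were gavaged daily with compound in corn oil at low, mid 1, mid 2 or high dose. Serum triglycerides and circulating white blood cells were measured on the stated day (8, 29, 36, 65). Values are group mean ± SD expressed as % relative to corn-oil vehicle, with significance at p ≤ 0.05.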

Mus musculus [2] = species: Mus musculus; assay: Alopecia in mice observed at mid dose 1 with Hypervitaminosis; 2/16; assay type: functional, organism-based
Mus musculus [3] = species: Mus musculus; assay: Enlarged spleen in Gross pathological observations in mice with hypervitaminosis A at mid dose 1 with gross observations/total number of mice in group; 5/16; assay type: functional, organism-based
Mus musculus [4] = species: Mus musculus; assay: Compound toxicity determined by total dose to termination (day 25/65) in low dose; assay type: functional
In short: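 Male B6D2F1 mice given daily oral gavage in corn oil; dosages increased during the study (day 30 or day 51 depending on compound). Cumulative dose in mg/kg administered up to termination (day 65, or day 25 for TTNPB 0.01/0.05 mg/kg/day groups).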

Mus musculus [5] = species: Mus musculus; assay: Effect of compound on Spleen to body weight ratios in mice at high dose on day 65; all the animals died by day 65; assay type: functional, organism-based
In short: (§2)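 Male B6D2F1 mice dosed daily by gavage with compound in corn oil; vehicle 1 (corn oil) controls run to termination on day 65. Low, mid 1, mid 2 and high dose groups, with dosage increases partway through the study. Organ-to-body weight ratios (×1000) taken at necropsy on day 65, reported as mean ± SD for 4 to 8 animals and as % difference from vehicle.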

Mus musculus [6] = species: Mus musculus; assay: Fracture incidence in mouse at low dose; 2/8
Mus musculus [7] = species: Mus musculus; assay: Effect of compound on white blood cells levels in mice at low dose on day 65; assay type: functional; in short: as §1
Mus musculus [8] = species: Mus musculus; assay: Effect of compound on serum Alkaline phosphatase levels in mice at mid dose 1 on day 36; assay type: functional
In short: (§3)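 Male B6D2F1 mice dosed daily by oral gavage in corn oil at low, mid 1, mid 2 or high dose. Blood sampled on set days (8, 29, 36, 65) for clinical chemistry, serum alkaline phosphatase and triglycerides. Group mean ± SD reported as % relative to vehicle 1; significance p < 0.05 versus corn oil vehicle.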

Mus musculus [9] = species: Mus musculus; assay: Effect of compound on white blood cells levels in mice at mid dose 1 on day 65; assay type: functional; in short: as §1
Mus musculus [10] = species: Mus musculus; assay: Fracture incidence in mouse at mid dose 2; 0/8
Mus musculus [11] = species: Mus musculus; assay: Effect of compound on serum Alkaline phosphatase levels in mice at mid dose 1 on day 29; assay type: functional; in short: as §3
Mus musculus [12] = assay: Calculated 30-day maximally tolerated dose based on 10% weight loss in mice at 0.01 mg/kg/day; assay type: functional
Mus musculus [13] = assay: Effect of compound on Spleen to body weight ratios in mice at 0.2 mg/kg/day dose on day 65; dead by day 65; assay type: functional, organism-based; in short: as §2
Mus musculus [14] = assay: Alopecia observed at 0.1 mg/kg/day dose in mice with hypervitaminosis; 10/16; assay type: functional, organism-based
Mus musculus [15] = assay: Effect of compound on right testicle to body weight ratios in mice at 0.05 mg/kg/day dose on day 25; dead on day 65; assay type: functional, organism-based
Mus musculus [16] = assay: Fracture incidents in mouse at 0.8 mg/kg/day; 0/16
Mus musculus [17] = assay: Skin scaling at 0.8 mg/kg/day in mice with hypervitaminosis; 12/16; assay type: functional, organism-based
Mus musculus [18] = assay: Effect of compound on right testicle to body weight ratios in mice at 0.01 mg/kg/day dose on day 25; assay type: functional, organism-based
[19] = Mortality rate in mice at 0.2 mg/kg/day; range (8-19); assay type: ADME, organism-based; settings: mouse, in vivo
In short: (§4)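 Male B6D2F1 mice given compound daily by gavage in corn oil at the stated dose levels, with corn oil vehicle controls. Deaths counted as animals found dead or sacrificed moribund, with day(s) of death recorded. Heteroarotinoid groups ran to day 65 and low-dose reference groups to day 25.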

Mus musculus [20] = assay: Effect of compound on adrenal to body weight ratios in mice at 0.01 mg/kg/day dose; measured on day 25
[21] = Mortality rate in mice at 0.8 mg/kg/day; range (7-8); assay type: ADME, organism-based; settings: mouse, in vivo; in short: as §4
Mus musculus [22] = assay: Fracture incidents in mouse at 0.2 mg/kg/day; 3/8
Mus musculus [23] = assay: Average number of fractures per mouse at 0.2 mg/kg/day; 1/3
Mus musculus [24] = assay: Fracture incidents in mouse at 0.01 mg/kg/day; 1/7
Mus musculus [25] = assay: Effect of compound on right testicle to body weight ratios in mice at 0.4 mg/kg/day dose on day 65; dead on day 65; assay type: functional, organism-based
Mus musculus [26] = assay: Effect of compound on thymus to body weight ratios in mice at 0.2 mg/kg/day dose; all the animals died by day 65; assay type: functional, organism-based
In short: (§5)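 Male B6D2F1 mice were dosed daily by gavage in corn oil, with TTNPB given at 0.1–0.8 or 0.01/0.05 mg/kg/day. Thymus-to-body weight ratio (×1000) was taken at necropsy on day 65 against vehicle 1, or on day 25 for the 0.01/0.05 groups against vehicle 2. Mean ± SD of 4–8 animals, reported as % difference from vehicle.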

Mus musculus [27] = assay: Average number of fractures per mouse at 0.1 mg/kg/day
Mus musculus [28] = assay: Enlarged lymph in gross pathological observations with hypervitaminosis A in mice at 0.05 mg/kg/day dose with gross observations/total number of animals in group; 8/8; assay type: functional, organism-based
Mus musculus [29] = assay: Avoiding pressure on limbs at 0.2 mg/kg/day dose in mice with hypervitaminosis; 0/16; assay type: functional, organism-based; settings: Limb
Mus musculus [30] = assay: Approximate day to determine 10% weight loss in mice at 0.05 mg/kg/day; assay type: functional
In short: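 Male B6D2F1 mice dosed daily by gavage in corn oil; body weights followed to termination (day 65, or day 25 for TTNPB 0.01/0.05 mg/kg/day groups) and compared with the matching vehicle group. Value is approximate day of onset of 10% body weight reduction versus vehicle.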

Mus musculus [31] = assay: Enlarged lymph in gross pathological observations with hypervitaminosis A in mice at 0.2 mg/kg/day dose with gross observations/total number of animals in group; 16/16; assay type: functional, organism-based
Mus musculus [32] = assay: Effect of compound on right testicle to body weight ratios in mice at 0.1 mg/kg/day dose; all the animals died by day 65; assay type: functional, organism-based
Mus musculus [33] = assay: Effect of compound on thymus to body weight ratios in mice at 0.1 mg/kg/day dose; all the animals died by day 65; assay type: functional, organism-based; in short: as §5
Mus musculus [34] = assay: Average number of fractures per mouse at 0.4 mg/kg/day
Mus musculus [35] = assay: Effect of compound on thymus to body weight ratios in mice at 0.4 mg/kg/day dose; all the animals died by day 65; assay type: functional, organism-based; in short: as §5
Mus musculus [36] = assay: Total dose of 10% weight loss in mice at 0.01 mg/kg/day; assay type: functional
Mus musculus [37] = assay: Enlarged spleen in Enlarged spleen in Gross pathological observations with hypervitaminosis A in mice at 0.2 mg/kg/day dose with gross observations/total number of animals in group; 0/16; assay type: functional, organism-based

CC(/C=C/C=C(\C)c1ccc2c(c1)C(C)(C)CCO2)=C\C(=O)O
Activity (Mus musculus [1]): 4.84 | Activity (Mus musculus [2]): inactive

C/C(=C\c1ccc(C(=O)O)cc1)c1ccc2c(c1)C(C)(C)CCO2
Activity (Mus musculus [3]): Weak activity | Total dose (Mus musculus [4]): 147.1 mg/kg | Activity (Mus musculus [5]): Toxic | Activity (Mus musculus [6]): Weak activity | Activity (Mus musculus [7]): 4.27 | Activity (Mus musculus [8]): 81.5 | Activity (Mus musculus [9]): 5.46

CC(/C=C/C=C(\C)c1ccc2c(c1)C(C)(C)CCS2)=C\C(=O)O
Activity (Mus musculus [10]): inactive | Activity (Mus musculus [11]): 135.8

C/C(=C\c1ccc(C(=O)O)cc1)c1ccc2c(c1)C(C)(C)CCC2(C)C
Max tolerated dose (Mus musculus [12]): >0.008 mg/kg | Activity (Mus musculus [13]): Toxic | Activity (Mus musculus [14]): Weak activity | Activity (Mus musculus [15]): Toxic | Activity (Mus musculus [16]): inactive | Activity (Mus musculus [17]): Active | Activity (Mus musculus [18]): Toxic | Mortality [19]: 6 day of death | Activity (Mus musculus [20]): Toxic | Mortality [21]: 16 day of death | Activity (Mus musculus [22]): Weak activity | Activity (Mus musculus [23]): Weak activity | Activity (Mus musculus [24]): inactive | Activity (Mus musculus [25]): Toxic | Activity (Mus musculus [26]): Toxic | Activity (Mus musculus [27]): 2 | Activity (Mus musculus [28]): Active | Activity (Mus musculus [29]): inactive | Activity (Mus musculus [30]): 8 | Activity (Mus musculus [31]): Active | Activity (Mus musculus [32]): Toxic | Activity (Mus musculus [33]): Toxic | Activity (Mus musculus [34]): 0.4 | Activity (Mus musculus [35]): Toxic | Dose (Mus musculus [36]): >0.25 mg/kg | Activity (Mus musculus [37]): inactive

Reference: ChEMBL document CHEMBL1130202, “Biologically active heteroarotinoids exhibiting anticancer activity and decreased toxicity” (J Med Chem, 1997)
